Laboratory results as given in ChEMBL document CHEMBL1667815, “Pharmacophore models based studies on the affinity and selectivity toward 5-HT1A with reference to α1-adrenergic receptors among arylpiperazine derivatives of phenytoin” (Bioorg Med Chem, 2011).

Assays:
[1] = target: T1, 5-hydroxytryptamine receptor 1A (Rattus norvegicus) (UniProt P19327); assay: Displacement of [3H]-8-OH-DPAT from 5-HT1A receptor in rat hippocampal membranes by liquid scintillation counting; format: cell membranes; conditions: Hippocampus, Membrane
T1 sequence (whole entry): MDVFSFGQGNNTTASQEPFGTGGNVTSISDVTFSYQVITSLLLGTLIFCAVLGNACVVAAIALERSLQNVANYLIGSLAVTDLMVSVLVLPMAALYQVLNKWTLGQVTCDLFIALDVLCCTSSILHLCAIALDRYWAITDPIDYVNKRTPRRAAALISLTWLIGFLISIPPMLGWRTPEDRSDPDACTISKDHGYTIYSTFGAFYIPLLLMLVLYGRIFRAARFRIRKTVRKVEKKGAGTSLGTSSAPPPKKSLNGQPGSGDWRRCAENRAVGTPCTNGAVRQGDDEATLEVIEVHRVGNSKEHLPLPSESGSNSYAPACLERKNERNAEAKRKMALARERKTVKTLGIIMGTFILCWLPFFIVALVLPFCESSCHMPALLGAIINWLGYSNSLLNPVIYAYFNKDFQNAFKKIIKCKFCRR
How it was run: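 Native 5-HT1A sites in rat hippocampal membranes, labelled with [3H]-8-OH-DPAT (170.2 Ci/mmol). Each compound was tested at two concentrations (0.1 and 1), each in triplicate. Bound radioactivity was counted by liquid scintillation. Ks values were estimated from three independent binding experiments and reproduced within 20%.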

[2] = target: Adrenergic receptor alpha-1 (Rattus norvegicus) (UniProt P15823+P23944+P43140); conditions: Wistar, Thoracic aorta
[3] = organism: Rattus norvegicus; assay: Selectivity ratio of Ki for alpha1-adrenergic receptor in rat cerebral cortex membranes to Ki for 5-HT1A receptor in rat hippocampal membranes; format: cell membranes; conditions: Membrane
[4] = target: T2, Adrenergic receptor alpha-1 (Rattus norvegicus, UniProt P15823+P23944+P43140); assay: Displacement of [3H]-prazosin from alpha1-adrenergic receptor in rat cerebral cortex membranes after 30 mins by scintillation counting; format: cell membranes, Membrane
T2 sequence (P15823 whole entry): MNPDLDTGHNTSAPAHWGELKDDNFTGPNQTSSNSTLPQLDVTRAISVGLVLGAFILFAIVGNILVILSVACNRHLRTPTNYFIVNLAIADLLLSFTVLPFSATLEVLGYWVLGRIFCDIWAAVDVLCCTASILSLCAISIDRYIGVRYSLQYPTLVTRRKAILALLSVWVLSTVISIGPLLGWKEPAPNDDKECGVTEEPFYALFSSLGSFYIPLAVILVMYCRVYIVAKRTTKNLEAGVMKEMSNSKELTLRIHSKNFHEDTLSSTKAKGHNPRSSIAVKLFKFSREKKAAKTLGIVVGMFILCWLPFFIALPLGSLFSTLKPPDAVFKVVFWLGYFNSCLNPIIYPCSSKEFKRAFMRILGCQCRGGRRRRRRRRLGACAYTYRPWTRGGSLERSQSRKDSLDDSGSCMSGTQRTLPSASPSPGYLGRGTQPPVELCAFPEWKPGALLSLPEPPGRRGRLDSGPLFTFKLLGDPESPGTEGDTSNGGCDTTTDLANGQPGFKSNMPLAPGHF
T2 sequence (P23944 whole entry): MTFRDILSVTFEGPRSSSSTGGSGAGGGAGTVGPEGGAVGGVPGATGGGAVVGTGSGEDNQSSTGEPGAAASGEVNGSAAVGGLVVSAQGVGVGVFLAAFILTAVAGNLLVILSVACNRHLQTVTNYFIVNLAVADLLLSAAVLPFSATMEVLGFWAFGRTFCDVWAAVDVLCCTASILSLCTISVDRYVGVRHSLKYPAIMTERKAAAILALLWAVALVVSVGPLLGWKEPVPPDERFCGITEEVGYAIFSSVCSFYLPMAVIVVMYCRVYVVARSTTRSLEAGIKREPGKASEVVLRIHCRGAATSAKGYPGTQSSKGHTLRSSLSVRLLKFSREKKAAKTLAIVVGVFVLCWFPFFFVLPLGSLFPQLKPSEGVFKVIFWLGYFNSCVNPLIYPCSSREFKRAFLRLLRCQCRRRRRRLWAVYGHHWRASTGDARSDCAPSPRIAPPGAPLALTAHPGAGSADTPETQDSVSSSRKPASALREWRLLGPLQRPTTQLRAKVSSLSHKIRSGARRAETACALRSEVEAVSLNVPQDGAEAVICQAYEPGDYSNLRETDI
T2 sequence (P43140 whole entry): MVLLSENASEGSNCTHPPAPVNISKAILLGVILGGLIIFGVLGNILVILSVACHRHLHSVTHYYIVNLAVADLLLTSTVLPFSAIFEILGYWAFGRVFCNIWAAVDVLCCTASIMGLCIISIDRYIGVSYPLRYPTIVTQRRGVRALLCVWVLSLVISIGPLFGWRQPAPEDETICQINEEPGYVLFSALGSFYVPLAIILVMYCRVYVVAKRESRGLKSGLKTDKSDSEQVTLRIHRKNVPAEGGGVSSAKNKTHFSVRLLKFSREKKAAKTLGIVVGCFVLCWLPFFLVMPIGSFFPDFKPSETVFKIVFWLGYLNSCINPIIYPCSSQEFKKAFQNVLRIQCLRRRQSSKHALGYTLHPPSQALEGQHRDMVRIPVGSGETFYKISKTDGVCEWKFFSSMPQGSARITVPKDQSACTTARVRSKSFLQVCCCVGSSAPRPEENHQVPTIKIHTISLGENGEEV

Structure (SMILES)	Ks [1] [nM]	pKb [2]	Ratio [3]	Ki [4] [µM]
CCOC(=O)CN1C(=O)N(CC(O)CN2CCN(c3ccccc3OC)CC2)C(c2ccccc2)(c2ccccc2)C1=O (racemic)	88			
COc1ccccc1N1CCN(CC(O)CN2C(=O)NC(=O)C2(c2ccccc2)c2ccccc2)CC1 (racemic)	95			
CCOc1ccccc1N1CCN(CC(O)CN2C(=O)N(C(C)C(=O)OC)C(=O)C2(c2ccccc2)c2ccccc2)CC1 (racemic)	28			
COc1ccccc1N1CCN(CC(O)CN2C(=O)N(C)C(=O)C2(c2ccccc2)c2ccccc2)CC1 (racemic)	22			
CCOc1ccccc1N1CCN(CC(O)CN2C(=O)NC(=O)C2(c2ccccc2)c2ccccc2)CC1 (racemic)	83	7.44		
CCOc1ccccc1N1CCN(CC(O)CN2C(=O)N(CC(=O)OC)C(=O)C2(c2ccccc2)c2ccccc2)CC1 (racemic)	37			
COC(=O)CN1C(=O)N(CC(O)CN2CCN(c3ccccc3OC)CC2)C(c2ccccc2)(c2ccccc2)C1=O (racemic)	86		2.29	
COC(=O)C(C)N1C(=O)N(CC(O)CN2CCN(c3ccccc3OC)CC2)C(c2ccccc2)(c2ccccc2)C1=O (racemic)	104		1	
CCOC(=O)C(C)N1C(=O)N(CC(O)CN2CCN(c3ccccc3OC)CC2)C(c2ccccc2)(c2ccccc2)C1=O (racemic)	30		4.52	
CCOc1ccccc1N1CCN(CC(CN2C(=O)N(C)C(=O)C2(c2ccccc2)c2ccccc2)OC(C)=O)CC1 (racemic)	38			

Further lines, results first:

Ks [1] [nM]	pKb [2]	Ratio [3]	Ki [4] [µM]	Structure (SMILES)
573				O=C1NC(=O)C(c2ccccc2)(c2ccccc2)N1CC(O)CN1CCN(c2ccccc2)CC1 (racemic)
610				CCN1C(=O)N(CC(O)CN2CCN(c3ccccc3)CC2)C(c2ccccc2)(c2ccccc2)C1=O (racemic)
7		17.4		CCOc1ccccc1N1CCN(CC(O)CN2C(=O)N(C)C(=O)C2(c2ccccc2)c2ccccc2)CC1 (racemic)
575		8.35	4.8	COc1ccccc1N1CCN(CC(O)CN2C(=O)N(CC(=O)O)C(=O)C2(c2ccccc2)c2ccccc2)CC1.Cl (racemic)
